Data published in ChEMBL document CHEMBL1138799, “4-benzyl- and 4-benzoyl-3-dimethylaminopyridin-2(1H)-ones, a new family of potent anti-HIV agents: optimization and in vitro evaluation against clinically important HIV mutant strains” (J Med Chem, 2004).

Tests used:
[1] = system: Human immunodeficiency virus 1; experiment: Inhibitory activity against HIV-1 mutant strain 188L; assay type: functional, organism-based
Summary of the method: (§1)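 Mutant HIV-1 made by recombining mutant PR-RT sequence into a PR-RT-deleted HXB2 proviral clone. Serial compound concentrations plated, then virus (200 CCID50/well) and MT4 cells (30 000 cells/well; RPMI 1640, 10% FCS) added; 5 days at 37 °C, 5% CO2; viability read by MTT. EC50 = concentration giving 50% infection versus drug-free control; mock-infected cultures run in parallel for toxicity.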

[2] = system: Human immunodeficiency virus 1; experiment: Inhibitory activity against HIV-1 double mutants strain 100I and 103N; assay type: functional, organism-based; summary of the method: as §1
[3] = system: Human immunodeficiency virus 1; experiment: Inhibitory activity against HIV-1 mutant strain 227C; assay type: functional, organism-based; summary of the method: as §1
[4] = system: Human immunodeficiency virus 1; experiment: Inhibitory activity against wild type HIV-1 LAI cell line; assay type: functional, organism-based; conditions: Human immunodeficiency virus 1, LAI
Summary of the method: (§2)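 MT4 human T-lymphoblastoid cells were grown in RPMI 1640 with 10% fetal calf serum and antibiotics at 37 °C and 5% CO2. A compound concentration series was combined with HIV-1 LAI at 200 CCID50/well and 30 000 cells/well. Mock-infected cultures with the same concentrations were run in parallel to measure cytotoxicity. After 5 days, cell viability was read by MTT colorimetry. EC50 is the concentration giving 50% infection versus the drug-free control.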

[5] = system: Human immunodeficiency virus 1; experiment: Inhibitory activity against HIV-1 mutant strain 103N; assay type: functional, organism-based; summary of the method: as §1
[6] = system: Human immunodeficiency virus 1; experiment: Inhibitory activity against HIV-1 mutant strain 138K; assay type: functional, organism-based; summary of the method: as §1
[7] = system: Human immunodeficiency virus 1; experiment: Inhibitory activity against HIV-1 double mutants strain 227L and 106A; assay type: functional, organism-based; summary of the method: as §1
[8] = system: Human immunodeficiency virus 1; experiment: Inhibitory activity against HIV-1 double mutants strain 101E and 103N; assay type: functional, organism-based; summary of the method: as §1
[9] = system: Human immunodeficiency virus 1; experiment: Inhibitory activity against HIV-1 double mutants strain 103N and 181C; assay type: functional, organism-based; summary of the method: as §1
[10] = system: Human immunodeficiency virus 1; experiment: Inhibitory activity against HIV-1 mutant strain 101E; assay type: functional, organism-based; summary of the method: as §1
[11] = system: Human immunodeficiency virus 1; experiment: Inhibitory activity against HIV-1 mutant strain 106A; assay type: functional, organism-based; summary of the method: as §1
[12] = system: Human immunodeficiency virus 1; experiment: Selectivity index of cytotoxic activity (CC50) to inhibitory activity (IC50) relative to LAI cell line; assay type: functional; summary of the method: as §2
[13] = system: Human immunodeficiency virus 1; experiment: Inhibitory activity against HIV-1 mutant strain 190A; assay type: functional, organism-based; summary of the method: as §1
[14] = system: Human immunodeficiency virus 1; experiment: Inhibitory activity against HIV-1 mutant strain 190S; assay type: functional, organism-based; summary of the method: as §1
[15] = system: Human immunodeficiency virus 1; experiment: Inhibitory activity against HIV-1 mutant strain 181C; assay type: functional, organism-based; summary of the method: as §1
[16] = system: Human immunodeficiency virus 1; experiment: Inhibitory activity against HIV-1 mutant strain 100I; assay type: functional, organism-based; summary of the method: as §1
[17] = system: Human immunodeficiency virus 1; experiment: Inhibitory activity against HIV-1 mutant strain 179E; assay type: functional, organism-based; summary of the method: as §1

SMILES | IC50 [1] [nM] | IC50 [2] [nM] | IC50 [3] [nM] | IC50 [4] [nM] | IC50 [5] [nM] | IC50 [6] [nM] | IC50 [7] [nM] | IC50 [8] [nM] | IC50 [9] [nM] | IC50 [10] [nM] | IC50 [11] [nM] | Selectivity index [12] | IC50 [13] [nM] | IC50 [14] [nM] | IC50 [15] [nM] | IC50 [16] [nM] | IC50 [17] [nM]
CCc1c(C)nc(O)c(N(C)C)c1C(=O)c1cccc(/C=C/C#N)c1 | 150 | 20 | 790 | 1 | 2 | 5 | 1000 | 10 | 40 | 8 | 2 | 10000 | 6 | 6 | 10 | 6 | 1
CCc1c(C)nc(O)c(N(C)C)c1C(=O)c1cccc(/C(C)=C/C#N)c1 | 390 | 40 | 1250 | 1 | 3 | 4 | 1250 | 20 | 200 | 8 | 3 | 63100 | 6 | 10 | 60 | 10 | 2
CCOCn1c(Cc2ccccc2)c(C(C)C)c(=O)[nH]c1=O [EMIVIRINE] | 39800 | 25100 | 79400 | 8 | 790 | 70 | 100000 | 7940 | 100000 | 120 | 1990 | 1260 | 1580 | 7940 | 1990 | 40 | 30
